Assay outcomes: PubChem BioAssay, Johns Hopkins Ion Channel Center
Kir21 block: inhibitors of mouse Kir2.1 inward-rectifier potassium channel. HEK293-Kir2.1, FluxOR thallium flux fluorescence; active compounds read low. B-score at 10 µM. actives 0.85% (n = 310,000);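 active means fluorescence ratio B-score at or below minus 3 SD of library scores, with starting-brightness B-score within 2 SD, cut at about -4.2 in these data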;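 further: channel flux triggered by added potassium and thallium sulfate stimulus; B-score of peak minus minimum fluorescence over baseline after thallium stimulus; more negative B-score means stronger Kir2.1 block with less thallium influx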
KCNQ1 act: potentiates or activates the human KCNQ1 potassium channel | P51787 | CHO-K1 KCNQ1, thallium flux FluxOR fluorescence; active compounds read high | B-score at 10 µM | actives 0.35% (n = 310,000);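 active means fluorescence ratio B-score, a plate-corrected score, at least three library SD, with initial intensity B-score within 5 SD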
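Medium – assay buffer, equal DMSO in all wells · Material – CHO-K1 cell line with stable KCNQ1 potassium channel expression · Signal – kinetic FluxOR thallium fluorescence, 10-s 1-Hz baseline, 110-s post-stimulus read · Compound – single concentration per compound, DMSO matched to controls · Schedule – 37 °C overnight plating, 90-min dark dye load, 20-min compound pretreatment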
KCNK3 inh: human KCNK3 channel inhibition, primary screen; O14649; B-score at 10 µM; CHO-KCNK3 thallium flux, FluxOR fluorescence; active compounds read low; AID 602410; actives 0.84% (n = 340,000);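 active means B-score under library mean minus 4 SD, starting fluorescence ratio at most library mean plus 5 SD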;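 further: more negative B-score means stronger inhibition of thallium flux through KCNK3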
KCNQ1 inh: blocks the human KCNQ1 potassium channel; P51787; CHO-K1 KCNQ1, FluxOR thallium flux fluorescence; active compounds read high; B-score at 10 µM; actives 1.3% (n = 310,000);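 active means compounds whose thallium flux B-score, printed positive for inhibition, exceeds three library SD while starting fluorescence stays within three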;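 further: channel opened by potassium depolarization with thallium stimulus after 20 min compound exposure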
KCNK9 inh: inhibitors of human KCNK9 two-pore domain potassium channel; actives 1.2% (n = 310,000); HEK293 KCNK9, FluxOR thallium flux fluorescence; active compounds read low; Q9NPC2; B-score at 10 µM;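 active means ratio B-score over 3 SD below the library mean, with starting fluorescence within 5 SD of its mean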;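 further: negative B-score means less thallium flux so channel inhibition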
hERG protect: hERG (human) protection from proarrhythmic block | Q12809 | CHO-hERG, FluxOR thallium flux, dofetilide IC70 present | activation (rescue from dofetilide block), less the hit threshold, % at 10 µM | actives 0.51% (n = 310,000) | AID 1511;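 active means activation above the mean of controls blocked by dofetilide plus 5 SD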;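 further: thallium influx through hERG after potassium depolarization seen as dye fluorescence rise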
Target sequence (Q12809 whole entry, looked up): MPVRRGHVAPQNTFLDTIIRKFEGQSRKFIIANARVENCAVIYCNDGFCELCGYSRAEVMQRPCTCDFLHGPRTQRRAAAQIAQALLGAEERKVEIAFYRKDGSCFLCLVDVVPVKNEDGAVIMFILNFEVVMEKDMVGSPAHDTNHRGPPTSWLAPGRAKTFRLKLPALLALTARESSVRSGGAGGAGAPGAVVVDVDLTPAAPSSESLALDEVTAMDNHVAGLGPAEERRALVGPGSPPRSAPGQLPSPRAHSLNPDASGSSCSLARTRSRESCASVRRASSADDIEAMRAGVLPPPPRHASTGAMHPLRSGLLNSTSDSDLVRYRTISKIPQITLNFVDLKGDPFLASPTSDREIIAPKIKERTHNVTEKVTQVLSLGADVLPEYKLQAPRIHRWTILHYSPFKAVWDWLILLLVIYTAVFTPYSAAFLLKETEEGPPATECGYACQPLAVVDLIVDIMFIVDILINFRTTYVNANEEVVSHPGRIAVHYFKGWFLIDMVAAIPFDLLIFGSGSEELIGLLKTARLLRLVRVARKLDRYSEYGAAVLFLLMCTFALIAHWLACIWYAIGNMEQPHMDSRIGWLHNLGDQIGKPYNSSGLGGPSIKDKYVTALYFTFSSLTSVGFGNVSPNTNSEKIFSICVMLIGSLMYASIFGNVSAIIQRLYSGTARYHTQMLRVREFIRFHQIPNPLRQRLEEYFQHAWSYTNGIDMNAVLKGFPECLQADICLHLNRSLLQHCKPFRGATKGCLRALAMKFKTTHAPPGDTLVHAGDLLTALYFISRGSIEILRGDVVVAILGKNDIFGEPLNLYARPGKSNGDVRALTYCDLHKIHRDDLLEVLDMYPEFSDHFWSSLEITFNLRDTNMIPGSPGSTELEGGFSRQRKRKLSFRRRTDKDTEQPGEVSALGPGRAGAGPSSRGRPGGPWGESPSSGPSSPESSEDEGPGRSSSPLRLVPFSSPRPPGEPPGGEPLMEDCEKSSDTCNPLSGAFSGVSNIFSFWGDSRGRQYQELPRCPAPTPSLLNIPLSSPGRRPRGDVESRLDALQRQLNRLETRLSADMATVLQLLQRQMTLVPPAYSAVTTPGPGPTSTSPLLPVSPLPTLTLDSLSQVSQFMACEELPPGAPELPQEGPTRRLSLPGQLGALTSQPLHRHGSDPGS
Of the large screens only hits and unclear results are named; the others gave an inactive call. A selection: hits, their analogues and other compounds. The true share with any hit is near 3.7%.

COc1ccccc1NC(=O)CSc1nc2ccccc2cc1Cc1ccccc1	KCNK9 inh -7.9
CCCCn1nc(C(=O)Nc2ccccc2N2CCCC2)c2ccccc2c1=O	KCNK3 inh -8.7 (no result: Kir21 block, KCNQ1 act, KCNQ1 inh, KCNK9 inh, hERG protect)
CCCN1CCN(C(=O)c2oc3ccccc3c2NC(=O)COc2ccc(OC)cc2)CC1	none
CCN1CCc2c(OCc3ccccc3)cccc2C1=O	none
Cc1cc(N2CCC(C(=O)NC3CC3)CC2)nc(-c2ccccc2)n1	none
Cc1ccccc1C(=O)N1CCC(C(=O)Nc2ccc(S(=O)(=O)N3C(C)CCCC3C)cc2)CC1 (stereo unspecified)	none (no result: Kir21 block, KCNQ1 act, KCNQ1 inh, KCNK9 inh, hERG protect)
Cc1ccc(-n2c(=O)c3c4c(sc3n3c(=S)[nH]nc23)CCC4)cc1	none
Cc1ccc(C)c(S(=O)(=O)N2CCCCC2CCNC(=O)C(=O)NCc2ccccc2)c1 (stereo unspecified)	none
CCOC(=O)c1sc2nccc(N(C)C)c2c1N=CNOCc1ccccc1	none (no result: Kir21 block, KCNQ1 act, KCNQ1 inh, KCNK9 inh, hERG protect)
CSC(SC)=C(C#N)C(=O)c1ccccc1	Kir21 block -4.4, KCNQ1 inh 11
CC(C)OC(=O)/C(=C\c1ccc2c(c1)c1ccccc1n2C)NC(=O)c1ccccc1	KCNK9 inh -7.9
OCCN1CCN(CCCN2c3ccccc3Sc3ccc(Cl)cc32)CC1	Kir21 block -5.59
O=C(Nc1cccnc1)c1ccc(COc2ccccc2Br)o1	hERG protect 22
CC(=O)N(Cc1ccccc1C)c1cccc(C)c1C	Kir21 block -4.6
CCN(c1ccc(OC)cc1)S(=O)(=O)c1nnc(NC(=O)COc2ccccc2)s1	none
O=C(c1ccc(N2CCCCCC2)c([N+](=O)[O-])c1)N1CCc2ccccc21	KCNK9 inh -7.4 (no result: KCNK3 inh)
C=CC[C@H]1CC(Cc2ccccc2)=C[C@H](CC=C)N1	Kir21 block -6.5
CCOC(=O)c1ccc(N2CCN(c3cc(C)ccc3C)CC2)c(N)c1	KCNK9 inh -6.8
COc1cccc(-c2nn3c(-c4ccccn4)nnc3s2)c1	none
CCOC(=O)C1CCN(C(=O)COC(=O)c2cccc(NS(=O)(=O)c3ccccc3)c2)CC1	none (no result: Kir21 block, KCNQ1 act, KCNQ1 inh, KCNK9 inh, hERG protect)
CCOc1ccc(Br)cc1S(=O)(=O)NCCN1CCCC1	none
Cc1cccc(C(=O)NNC(=O)C(=O)NC(C)(C)C)c1	none
Cc1ccnc(NS(=O)(=O)c2ccc(NC(=O)CC(C)c3ccccc3)cc2)n1 (stereo unspecified)	none
COc1ccc(NC(=O)CSc2c3c(nc4ccccc24)CCCC3)c(OC)c1	Kir21 block -4.7
CCOC(=O)C1=C(Cc2ccc(F)cc2)C(=O)c2ccccc2C1=O	none
Cc1c(Cl)cccc1NC(=S)N1CCCN(Cc2ccc(F)cc2)C1	Kir21 block -6.2
Cc1ccc(CN(C(=O)c2csnn2)C(C(=O)NC2CCCC2)c2ccc(C)o2)cc1 (stereo unspecified)	KCNK9 inh -6.8
Cc1onc(-c2ccccc2Cl)c1C(=O)N(C)C1CCCCC1	none
COc1cc(NC(=O)OCc2ccccc2)c2ncccc2c1	KCNK3 inh -10.8 (no result: Kir21 block, KCNQ1 act, KCNQ1 inh, KCNK9 inh, hERG protect)
CCCc1c(C)nc2c(OC)cccc2c1SCC(=O)O	hERG protect 4.7
O=C1ON=C(c2ccccc2)/C1=C/c1ccccc1	none
CCN(CC)S(=O)(=O)c1cccc(C(=O)NC(C(=O)NC2=NCCS2)C(C)C)c1 (stereo unspecified)	none
CC(=O)c1cccc(CN(C)CC2CCCN(CCc3ccccc3C)C2)c1 (stereo unspecified)	Kir21 block -6.45
COc1cc(CNCCc2c[nH]c3ccccc23)ccc1OCc1ccccc1F	Kir21 block -8.2
COc1cc(NC(=O)c2cc(OC)c(OC)c(OC)c2)c2ncccc2c1	none (no result: Kir21 block, KCNQ1 act, KCNQ1 inh, KCNK9 inh, hERG protect)
COc1ccc(-c2csc3nc[nH]c(=O)c23)cc1OC	none
CCCN(C(=O)CCNC(=O)Cn1cnc2ccccc2c1=O)c1cccc(Cl)c1	none
CCOc1ccc2oc(C(=O)NCc3ccccc3CN3CCCC3)c(C)c2c1	none (no result: Kir21 block, KCNQ1 act, KCNQ1 inh, KCNK9 inh, hERG protect)
C=CCN1C=C/C(=C\C=C(C#N)C#N)c2ccccc21	none
O=C(CN1CCCc2ccccc21)NCCc1ccc(F)cc1	Kir21 block -6.5
CC(C)OC(=O)NC(c1ccccc1)C(Cl)(Cl)Cl (stereo unspecified)	none
Clc1cccc(C2Nc3cccc4cccc(c34)N2)c1Cl	KCNQ1 inh 10
Cc1cc(C(=O)COC(=O)CNC(=O)c2ccco2)c(C)n1Cc1ccco1	none
CNc1snc(C)c1C(=O)OCC(=O)c1ccc(OC)c(F)c1	none (no result: Kir21 block, KCNQ1 act, KCNQ1 inh, KCNK9 inh, hERG protect)
COc1cc(/C=C2/C(=O)NN(c3cccc(F)c3)C2=O)ccc1OC(=O)c1ccco1	Kir21 block -9.8
O=C(CN1CCOCC1)NNc1nc(-c2ccccc2)c2cc(Br)ccc2n1	KCNQ1 inh 7
O=C1/C(=C/c2cccc(O)c2)SC(=S)N1CC1CCCO1 (stereo unspecified)	none
CC(=O)/C(=C/c1ccccc1)C(=O)Nc1ccccc1C	Kir21 block -5.5
O=C(Cn1c(=O)oc2cccnc21)Nc1ccc(C(F)(F)F)cc1	none
CCn1c(SCC(=O)N2CCCc3ccccc32)nc2ccccc2c1=O	none
CCCCN(Cc1cccs1)S(=O)(=O)c1csc(C(N)=O)c1	Kir21 block -7.8
COc1cccc(CNCCc2c[nH]c3ccccc23)c1OCc1ccccc1	Kir21 block -9.5
CCC1(c2ccc(Cl)cc2)NC(=S)N(c2ccccc2)N1 (stereo unspecified)	KCNQ1 act 40, hERG protect 49
CCOC(=O)C1=C(C)N(CC)C(=S)NC1c1ccc(Cl)cc1 (stereo unspecified)	Kir21 block -7.08
Cc1[nH]c(C)c(S(=O)(=O)N2CCCCC2)c1C(=O)N1CCCCC1	none
CCOC(=O)c1cc(CC)sc1NC(=O)CN1CCN(C(=O)c2ccco2)CC1	KCNQ1 act 23
CCC(NC(=O)c1ccc2nc(Cc3ccc(OC)cc3)oc2c1)c1ccncc1 (stereo unspecified)	none
Cc1ccc(/C=C/C(=O)N2CCc3ccccc3C2)cc1	none
C=CCn1c(-c2cc(-c3ccc(C)cc3)nc3ccccc23)n[nH]c1=S	hERG protect 5.8
CN(C)Cc1c(O)ccc2c1O/C(=C\C=C\c1ccccc1)C2=O	KCNQ1 inh 9
Cc1cc(C)cc(NC(=S)N(Cc2ccc(Br)cc2)Cc2ccc(C(=O)O)cc2)c1	KCNK9 inh -7.4
CCn1c(SCC(=O)N2CCCc3ccccc32)nnc1-c1ccco1	none
CN(C)S(=O)(=O)c1cccc(NC(=S)Nc2cc(Cl)cc(Cl)c2)c1	KCNQ1 inh 7
Cc1onc(-c2ccccc2Cl)c1C(=O)N(C)CC(=O)Nc1ccc(F)c(F)c1F	none
